Compound activity as filed in PubChem.
A selection: hits, their analogues and other compounds. The true share with any hit is near 2.5%.
SR-BI HDL uptake: inhibitors of mouse SR-BI mediated HDL lipid uptake | ldlA[mSR-BI] CHO cells, DiI-HDL uptake fluorescence, 3 h | Q61009 | AID 488896 | 320,000 tested, 0.96% active | inhibition, % at 12.5 µM;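 active = mean replicate inhibition of at least 70% and a set share of replicates each scoring 70 or more; inconclusive = meets just one of the two criteria; inactive = fails both criteria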
SR-BI uptake up: SR-BI HDL lipid transfer activation; CHO ldlA[mSR-BI] cells, DiI-HDL uptake fluorescence, 3 h; 100 = double the neutral-control signal; activation, % at 12.5 µM; 320,000 tested, 0.096% active; AID 504775;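 active = mean replicate activation of at least 60% and every replicate at or above 60%; inconclusive = mean or all-replicate condition met, but not both; inactive = mean below 60% and not all replicates reaching 60%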
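Material – SR-BI-overexpressing, LDLR-lacking CHO cells · Medium – BSA-supplemented, HEPES-buffered Ham's F12, pH 7.4 · Doses – single concentration · Times – compound with DiI-HDL co-incubation, 3 h at 37 °C · Measured by – bottom-read fluorescence, 550/595 nm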
Dyrk1A ADPGlo: inhibitors of rat Dyrk1A kinase | Q63470 | ADP-Glo luminescence, NFATc1 peptide | inhibition, % at 12.5 µM | 310,000 tested, 0.43% active | AID 504441
dFosB activator: enhances mouse delta FosB homodimer DNA binding; P13346; purified delta FosB, TAMRA-CDK5 oligo fluorescence polarization; percent of positive-control signal above neutral wells; activation, % at 25 µM; 340,000 tested, 0.99% active;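 active = mean activation above about 17%, with every replicate also reaching it, limit read from the data, passing the limit was not always enough; inconclusive = only one of the two conditions met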
Target sequence (P13346 whole entry, looked up): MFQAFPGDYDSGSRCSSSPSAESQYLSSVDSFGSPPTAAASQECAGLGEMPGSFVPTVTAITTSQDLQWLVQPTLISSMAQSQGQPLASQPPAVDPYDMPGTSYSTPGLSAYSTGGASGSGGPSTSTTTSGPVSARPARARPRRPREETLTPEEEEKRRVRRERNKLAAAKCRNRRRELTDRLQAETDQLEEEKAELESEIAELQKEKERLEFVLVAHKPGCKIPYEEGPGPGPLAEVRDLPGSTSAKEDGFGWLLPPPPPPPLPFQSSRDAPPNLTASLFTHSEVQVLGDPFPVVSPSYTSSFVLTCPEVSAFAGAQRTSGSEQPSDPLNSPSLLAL
CDK5 inh: CDK5/p35 (human) kinase inhibition | Q00535+Q15078 | Recombinant CDK5/p35, ADP-Glo luminescence, 60 min | inhibition, % at 10 µM | 330,000 tested, 0.01% active | AID 488839;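 active = highest replicate inhibition of at least 50% and at least 75% of replicates reaching 50%; inconclusive = only one of the two criteria met; inactive = both criteria failed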
NSD2 inh: blocks human histone methyltransferase NSD2; NSD2 peptide methylation, AlphaScreen, 120 min; inhibition, % at 12.5 µM; 310,000 tested, 0.54% active
Numbers stand for hits; 0 = inactive; ? = inconclusive; - = no result given. Rule as the data show it, unless noted: active = inhibition above about 50%; inactive = the rest.

SMILES	SR-BI HDL uptake	SR-BI uptake up	Dyrk1A ADPGlo	dFosB activator	CDK5 inh	NSD2 inh
Cc1cccc(NC(=O)Nc2cccc3ccccc23)c1	0	0	0	0	0	0
CCOC(=O)c1ccc(-c2c(C)cc3oc(=O)cc(-c4ccccc4)c3c2C)cc1	73	0	0	0	0	-
COc1ccc(C=NNC(=O)c2ccncc2)cc1	-	-	-	-	-	0
COc1ccc(-c2noc(CN(C)Cc3ccccc3)n2)c(OC)c1OC	0	0	0	0	0	0
CC(OC(=O)c1ccc(NC(=O)CC#N)cc1)C(=O)NC(=O)NC1CCCCC1 (centres undefined)	0	-	0	58	0	0
Cc1ccc(NC(=O)CC2=NC(=O)C(CC(=O)Nc3ccccc3C)S2)cc1 (centres undefined)	0	0	0	34	0	0
CC(=O)c1ccc(NS(=O)(=O)c2ccc3c(c2)N(C)CCO3)cc1	0	0	0	0	0	0
O=C(NNC(=O)c1cc2ccccc2o1)c1ccc(Cl)cc1	0	510	0	0	0	0
O=C(CSc1nnc(-c2ccco2)n1-c1ccc(Cl)cc1)Nc1ccccc1-c1ccccc1	-	-	-	-	-	0
Cc1ccc(S(=O)(=O)N2[C@@H](c3cccc(C)c3)C(C(=O)O)=C[C@H]2CC2CCCC2)cc1	0	0	-	0	0	-
Cc1cccc(NC(=O)c2ccc(N3CCCCC3)c([N+](=O)[O-])c2)n1	77	0	0	0	0	0
CCOc1cc(C(=O)NC2CC(C)(C)NC(C)(C)C2)cc(OCC)c1OCC	0	0	0	0	0	0
O=C(Nc1cccnc1)c1cccc(S(=O)(=O)Nc2cccc(Cl)c2)c1	0	0	0	0	0	0
COc1ccc(CNC(=O)CN(C)S(=O)(=O)c2ccc3c(c2)c(=O)n(C)c(=O)n3C)cc1	0	0	0	0	0	0
COc1ccc(Cl)cc1NC(=O)c1nnn(CC(=O)Nc2ccc(C)c(C)c2)c1N	0	0	0	125.0	0	0
Cc1ccc(OCCOCCN(C)C)c(Cl)c1	0	63.9	0	0	0	0
CCCCNc1c(-c2ccc(-c3ccc(OC)cc3)c(OC)c2)nc2ccccn12	87	0	0	0	0	-
Cc1cccc(CCNC(=O)C2CCCN(c3cnccn3)C2)c1 (centres undefined)	0	0	0	0	0	0
Cc1ccc(C)c2sc(NC(=O)c3ccc(N4CCCCC4)c([N+](=O)[O-])c3)nc12	71	0	0	0	0	0
C[C@H](NC(=O)c1ccco1)C(=O)NC1CCCCCC1	0	0	-	0	0	0
O=C(N/N=C/c1cc(Br)ccc1OC(=O)c1ccc(Br)cc1)c1ccncc1	96	0	0	0	0	0
Cc1cc(SCC(=O)Nc2cccc(S(=O)(=O)N3CCOCC3)c2)nc2ccccc12	79	0	0	0	0	0
CC(=O)Nc1sc(N/N=C/c2ccccc2)nc1-c1ccc(C)cc1	-	-	-	0	0	0
O=C(N/N=C/c1cccc(Br)c1)c1ccc(Br)cc1	0	0	0	0	0	0
Cc1ccc2nc(SCC(=O)Nc3ccccc3N3CCOCC3)c(C#N)cc2c1	0	0	0	0	0	0
SMILES	SR-BI HDL uptake	SR-BI uptake up	Dyrk1A ADPGlo	dFosB activator	CDK5 inh	NSD2 inh
COc1cccc(NC(=O)CSc2nnc(NC(=O)C3CCC3)s2)c1	-	-	0	0	0	0
COc1cc(C(=O)Nc2ccccc2-c2nnn(CC(N)=O)n2)cc(OC)c1OC	0	0	0	0	0	0
COc1ccc(-c2nc(-n3c(C)c(C(C)=O)c(C(C)=O)c3C)sc2C)cc1	0	0	0	0	0	0
O=C1NC(=S)S/C1=C\c1ccc(SCc2ccco2)o1	0	0	73	0	0	-
CCN(CC)Cc1cc(Nc2ccnc3cc(Cl)ccc23)ccc1O	0	0	0	44	0	-
CCCN1C(=O)CC(=O)N=C1SCC(=O)Nc1ccccc1F	0	0	0	0	0	0
CC(C)N=c1cc2n(-c3ccc(Cl)cc3)c3ccccc3nc-2cc1Nc1ccc(Cl)cc1	83	0	0	0	0	-
Cc1cccc(NC(=O)c2ccc(N(C)C3CCCCC3)c([N+](=O)[O-])c2)n1	85	0	0	0	0	0
COc1ccc(C(=O)c2sc3nc(-c4ccccc4)ccc3c2N)cc1OC	0	0	0	0	0	0
CC(=O)Nc1cc(-c2cccc(NS(C)(=O)=O)c2)cn2c(-c3ccc(F)c(Cl)c3)cnc12	-	-	-	-	-	0
COc1cc(NC(=O)c2ccco2)c(OC)cc1NC(=O)Nc1ccccc1Cl	94	0	-	0	0	0
Cc1cc(/C=N/NC(=O)c2ccncc2)c(C)n1-c1cccc(C(F)(F)F)c1	74	0	0	0	0	0
CCOc1ccc(C(F)(F)F)cc1NC(=O)c1ccc(OC)c([N+](=O)[O-])c1	80	0	0	0	0	0
COc1ccccc1CNC(=O)COc1ccc(C)cc1	0	718	0	0	0	0
Cc1ccc(C)c(NC(=O)c2cc([N+](=O)[O-])cc([N+](=O)[O-])c2)c1	0	0	0	0	0	0
COc1ccc(-c2nn(-c3ccccc3)cc2/C=N/NC(=O)c2ccc3c(c2)OCO3)cc1	-	-	-	-	-	0
CCCS(=O)(=O)N1CCC(C(=O)N2CCOCC2)CC1	0	68	0	0	0	0
O=C(N/N=C/c1cc2c3c(c1O)CCCN3CCC2)c1ccccc1O	140.2	0	0	0	0	0
CCOC(=O)/C=C/c1ccc2c(c1)S(=O)(=O)N(c1cccc(OC)c1)[C@H]2CC(=O)OCC	83	0	-	0	0	-
CCC1CN(C(=O)N2CCC(C(=O)NCc3ccccc3OC)CC2)c2ccccc2O1 (centres undefined)	0	0	0	0	0	0
O=C(O)CN(CCc1ccccc1)S(=O)(=O)c1ccccc1	0	0	0	0	0	0
Cc1nc(N2CCCCC2)c2c(C)c(C(=O)Nc3cccc(C(F)(F)F)c3)sc2n1	78	0	0	0	0	-
COc1cccc(NC(=O)c2ccnc(N3CCC(C(=O)NCc4cc(OC)ccc4OC)CC3)c2)c1	79	0	0	0	0	0
CCn1ncc(/C=N\NC(=O)c2ccc3c(c2)c(C)c(C)n3Cc2ccccc2)c1C	0	0	0	0	0	0
COc1ccc(CCNC(=O)c2ccc3c(c2)ncn3C2CCCCC2)cc1	-	-	-	-	-	0
CN(C)CCNc1ncnc2c1ncn2[C@H]1CN(Cc2ccc(Cl)cc2)C[C@@H](CO)O1	-	-	-	-	-	0
Cc1nnc(SCCC(=O)Nc2ccccc2Cl)o1	0	0	0	0	0	0
CS(=O)(=O)Nc1cccc(NC(=O)c2ccc(-n3ccnc3)c3ccoc23)c1	-	-	-	-	-	0
COc1ccc(/C=N/NC(=O)CCn2c3ccccc3c3ccccc32)cc1O	0	0	0	0	0	0
CCn1c(=O)c2cc(C(=O)NCCN3CCOCC3)sc2c2ccccc21	88	0	0	0	0	-
